Measured values published in ChEMBL document CHEMBL4049458, “Structure-Based Optimization of Thiophene[3,2-d]pyrimidine Derivatives as Potent HIV-1 Non-nucleoside Reverse Transcriptase Inhibitors with Improved Potency against Resistance-Associated Variants” (J Med Chem, 2017).

How the values were obtained:
[1] = system: Human immunodeficiency virus 2; test: Antiviral activity against HIV2 ROD harboring reverse transcriptase infected in human MT4 cells assessed as protection against virus induced cytotoxicity after 5 days by MTT assay; type: functional, cell-based; settings: Human immunodeficiency virus 2, ISOLATE ROD, MT4, 120 h
[2] = Selectivity index, ratio of CC50 for human MT4 cells to EC50 for reverse transcriptase F227L/V106A double mutant in human MT4 cells infected HIV1 3B
[3] = Selectivity index, ratio of CC50 for human MT4 cells to EC50 for reverse transcriptase Y188L mutant in human MT4 cells infected HIV1 3B
[4] = Selectivity index, ratio of CC50 for human MT4 cells to EC50 for reverse transcriptase L100I mutant in human MT4 cells infected HIV1 3B
[5] = system: Human immunodeficiency virus 1; test: Antiviral activity against wild type HIV1 3B harboring reverse transcriptase infected in human MT4 cells assessed as protection against virus induced cytotoxicity after 5 days by MTT assay; type: functional, cell-based; settings: Human immunodeficiency virus 1, 3B, MT4, 120 h
[6] = Cytotoxicity against human MT4 cells assessed as cell viability after 5 days by MTT assay; type: cell-based
[7] = Selectivity index, ratio of CC50 for human MT4 cells to EC50 for reverse transcriptase Y181C mutant in human MT4 cells infected HIV1 3B
[8] = Selectivity index, ratio of CC50 for human MT4 cells to EC50 for reverse transcriptase K103N mutant in human MT4 cells infected HIV1 3B
[9] = Selectivity index, ratio of CC50 for human MT4 cells to EC50 for reverse transcriptase E138K mutant in human MT4 cells infected HIV1 3B
[10] = Selectivity index, ratio of CC50 for human MT4 cells to EC50 for wild type HIV1 3B harboring reverse transcriptase infected in human MT4 cells
[11] = Selectivity index, ratio of CC50 for human MT4 cells to EC50 for HIV1 RES056 reverse transcriptase K103N/Y181C double mutant infected in human MT4 cells
[12] = Fold resistance, ratio of EC50 for reverse transcriptase E138K mutant in human MT4 cells infected HIV1 3B to EC50 for wild type HIV1 3B harboring reverse transcriptase infected in human MT4 cells; type: functional
Procedure, shortened: (§1)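 MT-4 cells at 6 × 10^5 cells/mL were infected with WT HIV-1 IIIB or RT-mutant strains at 100−300 CCID50, with 5-fold serial compound dilutions in triplicate wells. After 5 days, viability was read by MTT reduction at 540 and 690 nm, using the median OD of three wells. […] Fold resistance is mutant EC50 divided by WT EC50.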

[13] = Inhibition of recombinant wild type HIV1 3B reverse transcriptase infected in human MT4 cells assessed as decrease in biotin-dUTP incorporation after 1 hr; type: cell-based; settings: Human immunodeficiency virus 1, 3B, MT4, 1 h
Procedure, shortened: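 Recombinant HIV-1 RT assayed with a kit ELISA. Enzyme, reconstituted template and nucleotides (DIG-dUTP, biotin-dUTP, dTTP) were incubated in incubation buffer with or without inhibitor for 1 h at 37 °C. Product was captured on streptavidin plates for 1 h at 37 °C, then anti-DIG-POD was added for 1 h at 37 °C, followed by ABTS. Read at OD405.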

[14] = Fold resistance, ratio of EC50 for reverse transcriptase K103N/Y181C double mutant in human MT4 cells infected HIV1 RES056 to EC50 for wild type HIV1 3B harboring reverse transcriptase infected in human MT4 cells; type: functional; procedure, shortened: as §1
[15] = Fold resistance, ratio of EC50 for reverse transcriptase L100I mutant in human MT4 cells infected HIV1 3B to EC50 for wild type HIV1 3B harboring reverse transcriptase infected in human MT4 cells; type: functional; procedure, shortened: as §1
[16] = system: Human immunodeficiency virus type 1 reverse transcriptase (Human immunodeficiency virus 1), Q72547 [K103N]; test: Potency index, ratio of EC50 for EFV to EC50 for test compound for reverse transcriptase K103N mutant in human MT4 cells infected HIV1 3B; type: cell-based
[17] = system: Human immunodeficiency virus type 1 reverse transcriptase (Human immunodeficiency virus 1), Q72547 [K103N]; test: Potency index, ratio of EC50 for NVP to EC50 for test compound for reverse transcriptase K103N mutant in human MT4 cells infected HIV1 3B; type: cell-based
[18] = Fold resistance, ratio of EC50 for reverse transcriptase K103N mutant in human MT4 cells infected HIV1 3B to EC50 for wild type HIV1 3B harboring reverse transcriptase infected in human MT4 cells; type: functional; procedure, shortened: as §1
[19] = Fold resistance, ratio of EC50 for reverse transcriptase F227L/V106A double mutant in human MT4 cells infected HIV1 3B to EC50 for wild type HIV1 3B harboring reverse transcriptase infected in human MT4 cells; type: functional; procedure, shortened: as §1
[20] = Fold resistance, ratio of EC50 for reverse transcriptase Y181C mutant in human MT4 cells infected HIV1 3B to EC50 for wild type HIV1 3B harboring reverse transcriptase infected in human MT4 cells; type: functional; procedure, shortened: as §1
[21] = Fold resistance, ratio of EC50 for reverse transcriptase Y188L mutant in human MT4 cells infected HIV1 3B to EC50 for wild type HIV1 3B harboring reverse transcriptase infected in human MT4 cells; type: functional; procedure, shortened: as §1

| SMILES | EC50 [1] [µM] | selectivity ratio ([2]; MT4 cells) | selectivity ratio ([3]; MT4 cells) | selectivity ratio ([4]; MT4 cells) | EC50 [5] [µM] | CC50 at 120 h [6] [µM] | selectivity ratio ([7]; MT4 cells) | selectivity ratio ([8]; MT4 cells) | selectivity ratio ([9]; MT4 cells) | selectivity ratio ([10]; MT4 cells) | selectivity ratio ([11]; MT4 cells) | Ratio EC50 [12] | IC50 [13] [µM] | Ratio EC50 [14] | also measured |
| --- | --- | --- | --- | --- | --- | --- | --- | --- | --- | --- | --- | --- | --- | --- | --- |
| Cc1cc(C#N)cc(C)c1Oc1nc(NC2CCC(NCc3ccc([N+](=O)[O-])cc3)CC2)nc2ccsc12 (centres undefined) | > 54.4 | 84 | 5 | 35 | 0.1 | 54.4 | ≤ 2 | 79 | 344 | 544 | < 1 | 1.6 |  |  |  |
| Cc1cc(/C=C/C#N)cc(C)c1Oc1nc(NC2CCN(Cc3ccc(S(C)(=O)=O)cc3)CC2)nc2ccsc12 |  |  |  |  | 0.00232 | 1.8 |  |  |  |  |  |  | 0.89 |  |  |
| Cc1cc(/C=C/C#N)cc(C)c1Oc1nc(NC2CCN(Cc3cccnc3)CC2)nc2ccsc12 | > 3.86 | 664 | 358 | 866 | 0.00322 | 3.86 | 637 | 872 | 587 | 1200 | 308 |  |  | 3.4 - 6 |  |
| Cc1cc(C#N)cc(C)c1Oc1nc(NC2CCC(NCc3ccc(S(C)(=O)=O)cc3)CC2)nc2ccsc12 (centres undefined) | > 75.2 | < 1 | ≤ 1 | ≤ 1 | 0.0573 | 75.2 | < 1 | 212 | 556 | 1320 | < 1 | 2.4 |  |  |  |
| Cc1cc(C#N)cc(C)c1Oc1nc(NC2CCN(Cc3ccc(S(N)(=O)=O)cc3)CC2)nc2ccsc12 |  | > 53500 | > 75800 | > 67400 |  |  | > 70000 | > 78100 | > 78100 |  | > 7350 |  |  | 21 | Ratio EC50 [15]: 2.4 |
| Cc1cc(C#N)cc(C)c1Oc1nc(NC2CCN(Cc3ccc(S(C)(=O)=O)cc3)CC2)nc2sccc12 | > 1.19 | 137 | 124 | 152 | 0.00356 | 1.19 | 200 | 725 | 164 | 335 | 28 |  |  |  | Ratio EC50 [16]: 50; Ratio EC50 [17]: 3370 |
| Cc1cc(C#N)cc(C)c1Oc1nc(NC2CCN(Cc3ccc(S(N)(=O)=O)cc3)CC2F)nc2ccsc12 (centres undefined) | > 5.15 | 590 | 370 | 576 | 0.00569 | 5.15 | 171 | 653 | 296 | 906 | 138 | 1.4 - 6.5 |  | 1.4 - 6.5 | Ratio EC50 [18]: 1.4 - 6.5; Ratio EC50 [19]: 1.4 - 6.5; Ratio EC50 [15]: 1.4 - 6.5; Ratio EC50 [20]: 1.4 - 6.5; Ratio EC50 [21]: 1.4 - 6.5 |
| Cc1cc(C#N)cc(C)c1Oc1nc(Nc2ccc(C#N)cc2)nc(N)c1Br [ETRAVIRINE] |  |  |  |  | 0.00407 | > 4.59 |  |  |  |  |  | 0.6 - 7.2 | 1 | 4.2 | selectivity ratio [2]: 156; selectivity ratio [3]: > 224; Ratio EC50 [18]: 0.6 - 7.2; selectivity ratio [4]: > 853; Ratio EC50 [19]: 0.6 - 7.2; selectivity ratio [7]: > 291; Ratio EC50 [15]: 1.3; selectivity ratio [8]: > 1950; selectivity ratio [9]: > 318; Ratio EC50 [20]: 0.6 - 7.2; selectivity ratio [10]: > 1130; selectivity ratio [11]: > 270; Ratio EC50 [21]: 0.6 - 7.2 |
| Cc1cc(C#N)cc(C)c1Oc1nc(NC2CCN(Cc3ccc(S(N)(=O)=O)cc3)CC2)nc2sccc12 | > 24.1 | 2730 | 3170 | 5440 | 0.00197 | 24.1 | 3160 | 7370 | 3180 | 12300 | 625 |  | 0.42 |  |  |
| Cc1cc(C#N)cc(C)c1Oc1nc(NC2CCC(NCc3ccc(S(N)(=O)=O)cc3)CC2)nc2ccsc12 (centres undefined) |  |  |  |  | 0.0422 | 3.69 |  |  |  |  |  |  | 4.02 |  |  |
| Cc1cc(C#N)cc(C)c1Oc1nc(NC2CCC(NCc3ccc(Br)cc3)CC2)nc2ccsc12 (centres undefined) | > 3.45 | < 1 | < 1 | ≤ 2 | 0.339 | 3.45 | < 1 | ≤ 5 | 4 | 10 | < 1 |  |  |  |  |
| Cc1cc(/C=C/C#N)cc(C)c1Oc1nc(NC2CCN(Cc3ccccc3F)CC2)nc2ccsc12 | > 2.48 | 61 | 18 | 32 | 0.00634 | 2.48 | 83 | 361 | 74 | 392 | 14 |  |  |  |  |
